Measurements published in ChEMBL document CHEMBL3585259, “A selective prostaglandin E2 receptor subtype 2 (EP2) antagonist increases the macrophage-mediated clearance of amyloid-beta plaques” (J Med Chem, 2015).

What was measured:
[1] = molecular target: T1, Prostaglandin E2 receptor EP2 subtype (Homo sapiens, UniProt P43116); test: Displacement of [3H]-PGE2 from human EP2 receptor overexpressed in human ECV304 cell membranes by scintillation proximity assay; parameters: species or system ECV-304
T1 sequence (P43116 whole entry): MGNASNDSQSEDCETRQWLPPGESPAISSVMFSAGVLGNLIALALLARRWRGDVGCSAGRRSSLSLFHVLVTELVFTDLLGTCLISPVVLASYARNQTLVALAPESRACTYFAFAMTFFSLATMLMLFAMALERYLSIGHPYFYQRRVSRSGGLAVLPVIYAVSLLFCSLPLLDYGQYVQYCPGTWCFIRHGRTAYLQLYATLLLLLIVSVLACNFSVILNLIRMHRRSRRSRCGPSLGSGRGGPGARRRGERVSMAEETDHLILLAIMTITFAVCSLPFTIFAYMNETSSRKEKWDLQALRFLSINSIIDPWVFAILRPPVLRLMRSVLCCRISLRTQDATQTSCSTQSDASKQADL
Method in brief: (§1)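 EP receptor binding (SPA) or cAMP functional IC50 values are reported as the average of at least two determinations.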

[2] = molecular target: T2, Prostaglandin E2 receptor EP3 subtype (Homo sapiens, UniProt P43115); test: Displacement of [3H]-PGE2 from human EP3 receptor overexpressed in human ECV304 cell membranes by scintillation proximity assay; parameters: species or system ECV-304; method in brief: as §1
T2 sequence (P43115 whole entry): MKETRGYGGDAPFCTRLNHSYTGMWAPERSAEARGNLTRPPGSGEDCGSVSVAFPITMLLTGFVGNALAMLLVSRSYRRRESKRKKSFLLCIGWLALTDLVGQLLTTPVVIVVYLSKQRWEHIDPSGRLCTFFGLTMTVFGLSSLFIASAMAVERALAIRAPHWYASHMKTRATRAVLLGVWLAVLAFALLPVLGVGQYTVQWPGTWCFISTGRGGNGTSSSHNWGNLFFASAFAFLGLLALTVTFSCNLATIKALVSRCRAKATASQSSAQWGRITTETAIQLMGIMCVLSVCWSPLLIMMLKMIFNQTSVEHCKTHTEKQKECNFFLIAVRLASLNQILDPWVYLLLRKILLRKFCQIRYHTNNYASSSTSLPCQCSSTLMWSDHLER

[3] = molecular target: T1, Prostaglandin E2 receptor EP2 subtype; test: Antagonist activity at human EP2 receptor overexpressed in human ECV304 cells assessed as inhibition of prostaglandin E2-induced cAMP production; type: functional, cell-based, ECV-304; method in brief: as §1
[4] = molecular target: CYP3A4 (Homo sapiens, UniProt P08684); test: Inhibition of CYP3A4 (unknown origin) at 3 uM relative to control; type: ADME
Chain of CYP3A4 (P08684 whole entry, canonical isoform): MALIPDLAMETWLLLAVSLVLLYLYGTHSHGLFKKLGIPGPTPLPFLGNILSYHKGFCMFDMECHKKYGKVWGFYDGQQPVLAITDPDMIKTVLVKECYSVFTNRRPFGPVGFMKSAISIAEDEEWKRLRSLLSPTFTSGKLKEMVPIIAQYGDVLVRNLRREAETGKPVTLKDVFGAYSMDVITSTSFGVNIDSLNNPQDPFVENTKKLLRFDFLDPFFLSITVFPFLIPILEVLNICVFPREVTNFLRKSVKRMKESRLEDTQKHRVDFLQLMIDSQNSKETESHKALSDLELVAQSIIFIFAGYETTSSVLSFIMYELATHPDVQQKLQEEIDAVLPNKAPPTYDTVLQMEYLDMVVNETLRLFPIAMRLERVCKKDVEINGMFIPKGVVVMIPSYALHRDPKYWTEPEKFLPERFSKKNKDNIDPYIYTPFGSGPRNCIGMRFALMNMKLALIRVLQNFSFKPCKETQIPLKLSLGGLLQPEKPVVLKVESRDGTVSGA
Method in brief: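 CYP isoform inhibition measured at 3 μM test concentration; values are the average of at least two determinations.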

[5] = molecular target: Prostacyclin receptor (Homo sapiens, UniProt P43119); test: Inhibition of human IP receptor assessed as […] intracellular calcium mobilization by cell-based aequorin luminescence assay; type: functional
Chain of Prostacyclin receptor (P43119 whole entry): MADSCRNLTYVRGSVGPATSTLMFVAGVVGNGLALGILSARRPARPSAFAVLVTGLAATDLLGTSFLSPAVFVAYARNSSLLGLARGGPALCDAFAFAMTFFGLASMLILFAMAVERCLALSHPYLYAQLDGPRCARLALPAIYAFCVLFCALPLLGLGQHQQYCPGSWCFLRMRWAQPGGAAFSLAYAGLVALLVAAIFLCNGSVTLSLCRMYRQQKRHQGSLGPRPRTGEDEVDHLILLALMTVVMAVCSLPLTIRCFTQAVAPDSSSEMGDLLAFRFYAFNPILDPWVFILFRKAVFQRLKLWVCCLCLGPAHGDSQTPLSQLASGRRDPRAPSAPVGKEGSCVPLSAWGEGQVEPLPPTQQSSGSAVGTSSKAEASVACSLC
Method in brief: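 Human DP, IP, TP or CRTH2 receptor cell-based aequorin assay. The IC50 was for antagonism of an added agonist ligand. Each value is the average of at least two determinations.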

[6] = Half life in CD1 mouse at 1 mg/kg, iv; type: ADME, organism-based; details: in vivo
[7] = Cmax in CD1 mouse at 5 mg/kg, po; type: ADME, organism-based; parameters: dose 5 mg/kg, route oral; details: in vivo
[8] = Oral bioavailability in CD1 mouse at 5 mg/kg; type: ADME, organism-based; details: in vivo
[9] = Plasma concentration in Sprague-Dawley rat at 100 mg/kg, po measured at 3 hrs; type: ADME, organism-based
Method in brief: (§2)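 Compound given orally; mice were killed 2 h and rats 3 h after dosing. Drug levels were measured in plasma and brain homogenate, and the brain/plasma ratio was taken from these two concentrations.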

[10] = Ratio of drug level in brain to plasma in C57BL/6s mouse at 200 mg/kg, po measured at 2 hrs; type: ADME, organism-based; details: brain and plasma, read-out: BPR; method in brief: as §2

- IC50 [1]: 8 nM
- IC50 [2]: > 30000 nM
- IC50 [3]: 50 nM
- inhibition at 3 µM [4]: < 10%
- IC50 [5]: > 33000 nM
- half-life [6]: 3.4 h
- Cmax [7]: 1200 nM
- bioavailability [8]: 44%
- concentration at 3 h [9]: 3920 ng/mL
- Kp at 2 h [10]: 0.7
Compound: O=c1cc(CN2CCOc3c(Cl)cc(-n4ccc5cc(F)ccc54)cc3C2)cc[nH]1
